According to ChEMBL document CHEMBL5380838, “Novel Aryl Sulfonamide Derivatives as NLRP3 Inflammasome Inhibitors for the Potential Treatment of Cancer” (J Med Chem, 2023):
Calls of active or inactive are those of the source. The calls are words filed in the database; no cut-off is given here.

How the values were obtained:
THP-1 [1] = experiment: Cytotoxicity against human THP-1 cells assessed as reduction in cell viability at 1 uM measured after 48 hrs by RealTime-Glo MT assay; assay type: toxicity, cell-based; conditions: thp-1, 48 h
How it was run: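 THP-1 cells (10 × 10^4/well) treated with inhibitors at 1 µM and kept 48 h; RealTime-Glo reagent added, luminescence read every 12 h as a proxy for metabolically active cells; means of RLU ± SEM.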

THP-1 [2] = experiment: Suppression of NLRP3 expression in LPS-treated human THP-1 cells at 1 to 1000 nM incubated for 30 mins followed by ATP stimulation for 1 hr […]; assay type: functional, cell-based; conditions: dose 1-1000 nM, time 90.0 min
THP-1 [3] = experiment: Suppression of caspase-1 expression in LPS-treated human THP-1 cells at 1 to 1000 nM incubated for 30 mins followed by ATP stimulation for 1 hr by […]; assay type: functional, cell-based; conditions: dose 1-1000 nM, time 90.0 min
How it was run: (§1)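 PMA-differentiated THP-1 cells (1 × 10^6/well) primed with LPS 1 µg/mL for 3 h, then DMSO or compound in serum-free medium for 30 min, then 5 mM ATP for 1 h. RIPA lysates (20 µg) and concentrated supernatants run on SDS-PAGE and western blotted for NLRP3, ASC, caspase-1 and IL-1β, normalized to GAPDH; three independent experiments.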

THP-1 [4] = experiment: Suppression of ASC expression in LPS-treated human THP-1 cells at 1 to 1000 nM incubated for 30 mins followed by ATP stimulation for 1 hr […]; assay type: functional, cell-based; conditions: dose 1-1000 nM, time 90.0 min; how it was run: as §1
THP-1 [5] = experiment: Suppression of pro-IL-1beta expression in LPS-treated human THP-1 cells at 1 to 1000 nM incubated for 30 mins followed by ATP stimulation for 1 hr […]; assay type: functional, cell-based; conditions: dose 1-1000 nM, time 90.0 min
THP-1 [6] = experiment: Suppression of caspase-1 p10 expression in LPS-treated human THP-1 cells at 1 to 1000 nM incubated for 30 mins followed by ATP stimulation for 1 hr […]; assay type: functional, cell-based; conditions: dose 1-1000 nM, time 90.0 min
THP-1 [7] = experiment: Suppression of IL-1beta processing in LPS-treated human THP-1 cells at 1 to 1000 nM incubated for 30 mins followed by ATP stimulation for 1 hr by ELISA method; assay type: functional, cell-based; conditions: dose 1-1000 nM, time 90.0 min
BMDM [8] = experiment: Effect on NLRC4 inflammasome activation in LPS-treated mouse BMDM cells assessed as IL-1beta release at 1 uM incubated for 30 mins followed by Salmonella typhimurium flagellin stimulation for 2 hrs by ELISA method; assay type: functional, cell-based; conditions: time 150.0 min
How it was run: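 BMDMs primed with LPS 100 ng/mL for 3 h, then compound 1 µM in serum-free medium for 30 min, then flagellin 100 ng/mL for 2 h; supernatant mouse IL-1β by ELISA.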

BMDM [9] = experiment: Effect on AIM2 inflammasome activation in LPS-treated mouse BMDM cells assessed as IL-1beta release at 1 uM incubated for 30 mins followed by Poly (dA:dT) stimulation for 4 hrs by ELISA method; assay type: functional, cell-based; conditions: time 270.0 min
How it was run: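 BMDMs primed with LPS 100 ng/mL for 3 h, then compound 1 µM in serum-free medium for 30 min, then poly(dA:dT) 1 µg/mL transfected with lipofectamine 2000 for 4 h; supernatant mouse IL-1β by ELISA.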

BMDM [10] = experiment: Effect on ASC level in LPS-treated mouse BMDM cells at 1 uM incubated for 30 mins followed by ATP stimulation for 1 hr by Hoechst staining based microscopy; assay type: functional, cell-based; conditions: time 90.0 min
How it was run: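 BMDMs primed with LPS 1 µg/mL for 2 h, given DMSO or compound 1 µM for 30 min, then 5 mM ATP for 1 h. Cells fixed in 4% PFA, permeabilized with 0.1% Triton X-100, stained with anti-ASC overnight at 4 °C plus fluorescent secondary, nuclei Hoechst 1 µM; confocal imaging with 63× oil objective.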

BMDM [11] = experiment: Effect on NLRP3-ASC interaction in LPS-treated mouse BMDM cells at 1 uM incubated for 30 mins followed by ATP stimulation for 1 hr by co-immunoprecipitation based Western blot analysis; assay type: functional, cell-based; conditions: time 90.0 min
How it was run: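 BMDMs (1 × 10^7) primed with LPS 2 h, treated 1 µM compound 30 min, then ATP 1 h; lysed in HEPES/NaCl/glycerol/EDTA/0.5% Triton buffer with protease/phosphatase inhibitors; NLRP3–ASC co-immunoprecipitation, bait eluted in Laemmli buffer, western blot; representative of three independent experiments.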

Mus musculus [12] = experiment: Antiinflammatory activity in LPS-induced C57BL/6 mouse assessed as reduction in IL-1beta production in peritoneal exudate at 25 mg/kg, ip pretreated for 30 mins followed by LPS induction measured after 4 hrs by ELISA method; assay type: functional, organism-based; conditions: time 4.5 hrs
How it was run: (§2)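 C57BL/6 mice given inhibitor 25 mg/kg IP (vehicle DMSO) 30 min before IP LPS 1 mg/kg; after 4 h, peritoneal exudate and blood collected, plasma from centrifugation 1000g 15 min 4 °C; IL-1β measured by ELISA; mean ± SEM of three independent experiments.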

Mus musculus [13] = experiment: Antiinflammatory activity in LPS-induced C57BL/6 mouse assessed as reduction in IL-1beta production in plasma at 25 mg/kg, ip pretreated for 30 mins followed by LPS induction measured after 4 hrs by ELISA method; assay type: functional, organism-based; conditions: time 4.5 hrs; how it was run: as §2
B16-F10 [14] = experiment: Antitumor activity against cytosolic luciferase-transfected mouse B16-F10 cells xenografted in C57BL/6 mouse assessed as tumor reduction at 25 mg/kg, ip administered thrice weekly measured after 14 days by bioluminescence assay; assay type: functional, organism-based; conditions: time 14.0 day
How it was run: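 Female C57BL/6 mice aged 6–8 weeks inoculated subcutaneously with 1 × 10^6 B16-F10 cells stably expressing cytosolic luciferase. From day 5, IP dosing of 25 mg/kg thrice weekly, DMSO for controls, five mice per group. Imaging after IP D-luciferin 150 mg/kg under 2.5% isoflurane, read after 15 min. Caliper volume = π/6 × a × b². Tumors excised day 14.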

B16-F10 [15] = experiment: Effect on NLRP3 expression in cytosolic luciferase-transfected mouse B16-F10 cells xenografted in C57BL/6 mouse at 25 mg/kg, ip administered thrice weekly measured after 14 days by Western blot analysis; assay type: functional, organism-based; conditions: time 14.0 day
How it was run: (§3)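 Tumors from luciferase-expressing B16-F10 grafts in C57BL/6 mice, dosed IP at 25 mg/kg thrice weekly (DMSO controls), were excised at endpoint and homogenized in sucrose/HEPES/IGEPAL lysis buffer. Lysates were western blotted and bands expressed as fold ratio over β-actin (n = 5).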

B16-F10 [16] = experiment: Effect on total caspase-1 expression in cytosolic luciferase-transfected mouse B16-F10 cells xenografted in C57BL/6 mouse at 25 mg/kg, ip administered thrice weekly measured after 14 days by Western blot analysis; assay type: functional, organism-based; conditions: time 14.0 day; how it was run: as §3
B16-F10 [17] = experiment: Effect on cleaved caspase-1 expression in cytosolic luciferase-transfected mouse B16-F10 cells xenografted in C57BL/6 mouse at 25 mg/kg, ip administered thrice weekly measured after 14 days by Western blot analysis; assay type: functional, organism-based; conditions: time 14.0 day; how it was run: as §3
B16-F10 [18] = experiment: Effect on ASC expression in cytosolic luciferase-transfected mouse B16-F10 cells xenografted in C57BL/6 mouse at 25 mg/kg, ip administered thrice weekly measured after 14 days by Western blot analysis; assay type: functional, organism-based; conditions: time 14.0 day; how it was run: as §3
B16-F10 [19] = experiment: Effect on pro-IL-1beta expression in cytosolic luciferase-transfected mouse B16-F10 cells xenografted in C57BL/6 mouse at 25 mg/kg, ip administered thrice weekly measured after 14 days by Western blot analysis; assay type: functional, organism-based; conditions: time 14.0 day; how it was run: as §3
B16-F10 [20] = experiment: Antiproliferative activity against cytosolic luciferase-transfected mouse B16-F10 cells xenografted in C57BL/6 mouse assessed as effect on cell growth at 25 mg/kg, ip administered thrice weekly measured after 5 days; assay type: functional, organism-based; conditions: time 5.0 day
B16-F10 [21] = experiment: Antiproliferative activity against LPS-treated mouse B16-F10 cells co-cultured with mouse peritoneal macrophages assessed as decrease in cell growth at 1 uM incubated for 30 mins followed by ATP stimulation for 1 hr measured after 48 hrs by cell counting method; assay type: functional, cell-based; conditions: time 49.5 hrs
How it was run: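 Transwell co-culture (0.4 µm pores), 48 h: peritoneal macrophages from C57BL/6 mice (2 × 10^5, lower well) primed with LPS 1 µg/mL 2 h, then DMSO or compound 1 µM 30 min, then ATP 1 h; B16-F10 cells (2 × 10^3) in upper insert; tumor cells removed after 48 h and counted by image-based cytometer.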

[22] = Metabolic stability in human liver microsomes assessed as intrinsic clearance measured per mg protein at 1 uM measured upto 60 mins by LC-MS/MS analysis; assay type: ADME, Microsome; conditions: read-out: CLH
How it was run: (§4)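 Pooled human or CD-1 male mouse liver microsomes at 0.5 mg/mL with test compound 1 µM in 50 mM phosphate pH 7.4 and 3 mM MgCl2, preincubated 10 min at 37 °C. Percent parent remaining vs 0 min measured by LC-MS/MS. Cli = k/microsomal conc. × 1000; mean ± SD, n = 2.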

[23] = Metabolic stability in mouse liver microsomes assessed as intrinsic clearance measured per mg protein at 1 uM measured upto 60 mins by LC-MS/MS analysis; assay type: ADME, Microsome; conditions: read-out: CLH; how it was run: as §4
[24] = Metabolic stability in human liver microsomes assessed as half life measured per mg protein at 1 uM measured upto 60 mins by LC-MS/MS analysis; assay type: ADME, Microsome; how it was run: as §4
[25] = Metabolic stability in mouse liver microsomes assessed as half life measured per mg protein at 1 uM measured upto 60 mins by LC-MS/MS analysis; assay type: ADME, Microsome; how it was run: as §4

SMILES | Activity (THP-1 [1]) | Activity (THP-1 [2]) | Activity (THP-1 [3]) | Activity (THP-1 [4]) | Activity (THP-1 [5]) | Activity (THP-1 [6]) | Activity (THP-1 [7]) | Activity (BMDM [8]) | Activity (BMDM [9]) | Activity (BMDM [10]) | Activity (BMDM [11]) | Activity (Mus musculus [12]) | Activity (Mus musculus [13]) | Activity (B16-F10 [14]) | Activity (B16-F10 [15]) | Activity (B16-F10 [16]) | Activity (B16-F10 [17]) | Activity (B16-F10 [18]) | Activity (B16-F10 [19]) | Activity (B16-F10 [20]) | also measured
Nc1ccc(S(=O)(=O)N2Cc3ccccc3C[C@H]2C(=O)Nc2c3c(cc4c2CCC4)CCC3)cc1 | Non-Toxic | inactive | inactive | inactive | inactive | Active | Active | inactive | inactive | inactive | inactive | Active | Active | Active | inactive | inactive | inactive | inactive | inactive | inactive | Activity (B16-F10 [21]): Active; microsomal CLint at 1 µM [22]: 28.7 µL/min/mg; microsomal CLint at 1 µM [23]: 270 µL/min/mg; half-life at 1 µM [24]: 48.3 min; half-life at 1 µM [25]: 5.1 min
Nc1ccc(S(=O)(=O)N[C@@H](Cc2ccc(O)cc2)C(=O)Nc2c3c(cc4c2CCC4)CCC3)cc1 | Non-Toxic | inactive | inactive | inactive | inactive | Active | Active | inactive | inactive | inactive | inactive | Active | Active | Active | inactive | inactive | inactive | inactive | inactive | inactive | Activity (B16-F10 [21]): Active; microsomal CLint at 1 µM [22]: 31.9 µL/min/mg; microsomal CLint at 1 µM [23]: 124 µL/min/mg; half-life at 1 µM [24]: 46.2 min; half-life at 1 µM [25]: 11.2 min
